We go through 31 molecules from ChEMBL document CHEMBL1146360, “Benzoic acid and pyridine derivatives as inhibitors of Trypanosoma cruzi trans-sialidase” (Bioorg Med Chem, 2007).

For test [1], the system named is Trypanosoma cruzi. To be noted: at 1 mM.
Test [2] can be described thus: Inhibition of Trypanosoma cruzi recombinant Trans-sialidase. The note with it: read-out: I50. The essentials:
(§1)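 Recombinant His-tagged TcTS was expressed in E. coli with IPTG induction at 18 °C, then purified by metal-affinity and anion-exchange chromatography. Enzyme (0.33 mg/mL stock) and inhibitor were preincubated 10 min at 25 °C in 20 mM Tris-HCl pH 7.5. The reaction was started with MuNANA (1 mM stock) and methylumbelliferone release read continuously for 10 min at 25 °C (ex 322/em 448 nm). Percentage activity is the mean of ≥3 independent runs. I50 was fitted as V=100%/{1+([I]/I50)^s}.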

Test [3] deals with Trypanosoma cruzi. As to the kind of experiment: Apparent activation of Trypanosoma cruzi recombinant Trans-sialidase. The note with it: concentration not given here. In a few lines: as §1
Test [4] has as its system Trypanosoma cruzi. As to the kind of experiment: Inhibition of Trypanosoma cruzi recombinant Trans-sialidase at 0.5 mM. In a few lines:
as §1

The test system of test [5] is Trypanosoma cruzi. The experiment in a line: Inhibition of Trypanosoma cruzi recombinant Trans-sialidase at 0.4 mM. In a few lines: as §1

SMILES strings stand for the structures.

For the molecule `O=C(CN1CCOCC1)Nc1ccc(C(=O)O)cc1`, the inhibition (as a rule, the change of the read-out against control, counted positive when it falls) in test [1] stood at 0%.
Same read-out and setting: with `CC(=O)Nc1ccc(C(=O)O)cc1` the figure was 0%.
`Nc1cc(C(=O)O)ccc1SCc1ccccc1`: in test [2], the IC50 was found to be 700 µM.
Take `CC(=O)Nc1ccc(C(=O)O)cc1CO`: in test [2], the IC50 amounted to 540 µM.
With `N=C(N)Nc1cc(CCN)cc(C(=O)O)c1`, in test [3], the inhibition is -19%.
Take `N=C(N)Nc1cc(/C=N/O)cc(C(=O)O)c1`: the inhibition in test [1] came out at 35%.
Still for that read-out and setting: with `CC(=O)Nc1ccc(C(=O)O)cc1CCN` the figure was 25%.
Turning to `CS(=O)(=O)Nc1c(CO)cc(C(=O)O)cc1N=C(N)N`, the inhibition in test [1] was 11%.
The same measure, in the same setting: with `CC(=O)Nc1ccc(C(=O)O)cc1/C=N/O` the figure was 24%; with `CS(=O)(=O)Nc1ccc(C(=O)O)cc1C(O)CN` (stereo unspecified), 17%.
In the case of `CNC(=O)c1ccc(C(=O)O)cc1NC(=N)N`, in test [2], the IC50 is 760 µM.
On to `NC(N)=Nc1cc(C(=O)O)ccc1NC(=O)Cc1ccccc1`, for which, in test [4], the inhibition turned out to be 54%.
Turning to `CC(=O)Nc1ccc(C(=O)O)cc1CC(O)CO` (stereo in doubt; 31), the inhibition in test [1] was determined as 17%.
As for `CC(=O)Nc1cc(C(=O)O)ccc1N1CCOCC1`, the IC50 in test [2] was found to be 580 µM.
`CC(=O)Nc1ccc(C(=O)O)nc1`: the inhibition in test [1] amounted to 22%.
For `NC(N)=Nc1cc(C(=O)O)cc(CCO)c1N`, the inhibition in test [1] was 0%.
As for `NC(N)=Nc1cc(C(=O)O)ccc1NCc1ccccc1`, the inhibition in test [1] was determined as 9%.
Take `CC(=O)Nc1ccc(C(=O)O)nc1N`: the IC50 in test [2] turned out to be 440 µM.
As to `Nc1cc(C(=O)O)ccc1NC(=O)Cc1ccccc1`, in test [2], the IC50 is 1200 µM.
As to `Nc1cc(C(=O)O)ccc1NCc1cccnc1`, the IC50 in test [2] is 740 µM.
Consider `CS(=O)(=O)Nc1c(/C=N/O)cc(C(=O)O)cc1N=C(N)N`, for which, in test [1], the inhibition is 46%.
As for `NC(N)=Nc1cc(C(=O)O)ccc1SCc1ccccc1`, in test [5], the inhibition stood at 43%.
As to `CC(=S)Nc1ccc(C(=O)O)nc1`, the IC50 in test [2] turned out to be 540 µM.
In the case of `CC(=O)Nc1cnc(C(=O)O)cc1N`, the inhibition in test [1] amounted to 14%.
On to `CS(=O)(=O)Nc1ccc(C(=O)O)nc1`, for which, in test [1], the inhibition was found to be 25%.
In the case of `CC(=O)Nc1c(CCO)cc(C(=O)O)cc1N=C(N)N`, the inhibition in test [1] turned out to be 0%.
On to `CC(=O)Nc1ccc(C(=O)O)cc1CC(O)CO` (stereo in doubt; 32), for which the inhibition in test [1] was 0%.
In the case of `NCC(=O)Nc1cc(C(=O)O)ccc1SCc1ccccc1`, the IC50 in test [2] was 1000 µM.
`CC(=O)Nc1ccc(C(=O)O)cc1CC(N)=O`: the inhibition in test [1] is 0%.
On to `C[S+]([O-])Nc1ccc(C(=O)O)cc1N=C(N)N` (stereo unspecified), for which the inhibition in test [1] came out at 29%.
Turning to `CC(=O)Nc1ccc(C(=O)O)cc1CCO`, the inhibition in test [1] is 16%.
